Measurements of several laboratories.
Protocols differ between the studies behind these lines.
Target: Ephrin type-A receptor 4 (EPHA4, Homo sapiens, UniProt P54764)

Compound	assay	conditions	remaining binding [%]
CN(CCCC(F)(F)F)c1nccc(-c2cnn3ncccc23)n1	binding	1 µM	100
COc1ncc2cc3ccccc3nc2c1C#N	cell-free assay, competition with immobilised ligand	5 µM	100
O=C(NCCCN1CCOCC1)c1ccc(Nc2nccc(-c3cc4ccccc4s3)n2)cc1	binding, competition with immobilised ligand	1 µM	82
CN(C)c1nccc(-c2cnn3ncccc23)n1	binding	1 µM	99
O=c1nc(-c2ccccn2)sc2ccccc12	cell-free assay, competition with immobilised ligand	1 µM	100
CNC(=O)[C@@H]1CC[C@@H](n2c(-c3ccc4cnccc4c3)nc3ccc(C(=O)NCc4cccc(C(N)=O)c4)cc32)C1	binding, competition with immobilised ligand	1 µM	98
NS(=O)(=O)c1cc(NC(=O)Cc2ccccc2)ccc1Oc1cccc(Cl)c1	cell-free assay, competition with immobilised ligand	1 µM	97
O=C(Nc1c[nH]nc1C(=O)NC1CCNCC1)c1cc(F)cc(F)c1	binding, competition with immobilised ligand	1 µM	100
CC(=O)c1c(NS(C)(=O)=O)c2cc(-c3ccc(Cl)cc3)c(-c3ccc(Cl)cc3Cl)nc2n(C)c1=O	cell-free assay, competition with immobilised ligand	1 µM	98
C[C@H]1CCN(c2nccc(-c3cnn4ncccc34)n2)C1	binding	1 µM	86
C=CC(=O)N1CCC(C(=O)NCC(=O)N2CCN(c3nc(-c4cnc(N)nc4C(F)F)nc(N4CCOCC4)n3)CC2)CC1	binding, competition with immobilised ligand	1 µM	94
O=C(NCCCN1CCOCC1)c1ccc(Nc2ncc(Cl)c(-c3ccc(Cl)s3)n2)cc1	binding, competition with immobilised ligand	1 µM	89
O=C(Nc1ccc(Oc2ccc(F)cc2)cc1)N1CCc2ncccc2[C@H]1c1ccc(F)cc1	cell-free assay, competition with immobilised ligand	1 µM	100
Cc1cnc(Nc2ccc(C(=O)N3CCC(N4CCCC4)CC3)cc2)nc1-c1cc2ccccc2s1	binding, competition with immobilised ligand	1 µM	57
CC1CCCN1c1nccc(-c2cnn3ncccc23)n1 (stereo not shown)	binding	1 µM	97
COc1cnc(Nc2cccc(S(N)(=O)=O)c2)nc1N1CCN(c2ccccc2)C(=O)C1	binding, competition with immobilised ligand	1 µM	100
N[C@H]1CCN(c2nccc(-c3cnn4ncccc34)n2)C1	binding	1 µM	100
O=C(N1CCS(=O)(=O)CC1)N1C[C@H](c2ccc(OC(F)(F)F)cc2)C[C@H](c2nc(C3CC3)no2)C1	cell-free assay, competition with immobilised ligand	1 µM	100
CCN1CCN(Cc2ccc(C(=O)Nc3ccc(C)c(Oc4ccc5c(c4)CC(=O)N5)c3)cc2C(F)(F)F)CC1	binding, competition with immobilised ligand	1 µM	100
C[C@@H](c1ccc(-n2cnc3c(N)ncnc32)cc1)N1CCc2nn(C)c(Cc3ccccc3)c2C1=O	binding, competition with immobilised ligand	0.1 µM	97
CN(c1nccc(-c2cnn3ncccc23)n1)C1CC1	binding	1 µM	100
CNCc1ccccc1-c1csc([C@@H](C)Nc2nc(C)nc3cc(OC)c(OC)cc23)c1	cell-free assay, competition with immobilised ligand	1 µM	79
